Measurements as given in ChEMBL document CHEMBL1128448, “Synthesis and antifungal activity of new azole derivatives containing an N-acylmorpholine ring” (1995).
≈ marks a conversion by molar mass, not a printed value.

Tests used:
[1] = test system: Mus sp.; assay: In vivo evaluation of % survival rate after peroral administration on 3rd day at dose 0.5 mg/kg; type: functional; settings: route oral
[2] = test system: Pichia kudriavzevii; assay: In vitro evaluation of minimum inhibitory concentration against Candida krusei 70; type: functional; settings: Pichia kudriavzevii; read-out: MIC
Procedure, shortened: (§1)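 Stocks are 800 μg/mL in 50% ethanol. Each plate gets 10 μL of inoculum at 10^5 cfu/mL. Incubation at 25 °C, 48 h for yeasts and 120 h for dermatophytes and molds. Organisms are ATCC strains or clinical isolates.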

[3] = test system: Nakaseomyces glabratus; assay: In vitro evaluation of minimum inhibitory concentration against Torulopsis glabrata 78; type: functional; procedure, shortened: as §1
[4] = test system: Candida tropicalis; assay: In vitro evaluation of minimum inhibitory concentration against Candida tropicalis 2.11; type: functional; procedure, shortened: as §1
[5] = test system: Rhodotorula mucilaginosa; assay: In vitro evaluation of minimum inhibitory concentration against Rhodotorula rubra 16; type: functional; procedure, shortened: as §1
[6] = test system: Rattus norvegicus; assay: In vivo evaluation of antifungal activity in against vaginal candidosis in rat at dose 0.25 mg/kg on 15th day; type: functional
Procedure, shortened: (§2)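 Groups of 10 female Wistar rats given estradiol 25 mg/kg sc on day -5, infected intravaginally with C. albicans by sterile swab on day 0; infection confirmed on day 3 by swab culture (TSB, then Sabouraud agar). Oral dosing once daily on days 3, 4, 5; vehicle controls. Vaginal swabs cultured on days 10 and 15; read-out % cured (culture-negative).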

[7] = test system: Mus sp.; assay: In vivo evaluation of % survival rate after peroral administration on 7th day at dose 1 mg/kg; type: functional; settings: route oral, 1 mg/kg
[8] = test system: Aspergillus niger; assay: In vitro evaluation of minimum inhibitory concentration against Aspergillus niger 18; type: functional; settings: Aspergillus niger; read-out: MIC; procedure, shortened: as §1
[9] = test system: Rattus norvegicus; assay: In vivo evaluation of antifungal activity in against vaginal candidosis in rat at dose 0.25 mg/kg on 10th day; type: functional; procedure, shortened: as §2
[10] = test system: Nannizzia gypsea; assay: In vitro evaluation of minimum inhibitory concentration against Microsporum gypseum 22; type: functional; procedure, shortened: as §1
[11] = test system: Trichophyton rubrum; assay: In vitro evaluation of minimum inhibitory concentration against Trichophyton rubrum 90; type: functional; procedure, shortened: as §1
[12] = test system: Mus sp.; assay: In vivo evaluation of % survival rate after peroral administration on 5th day at dose 0.5 mg/kg; type: functional; settings: route oral
[13] = test system: Rattus norvegicus; assay: In vivo evaluation of antifungal activity against vaginal candidosis in rat at dose 0.1 mg/kg on 15th day; type: functional
Procedure, shortened: (§3)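 Groups of 10 female Wistar rats given estradiol 25 mg/kg sc on day -5, then vaginally inoculated with C. albicans on day 0. Infection is confirmed by culture of day-3 swabs. Compound is dosed orally once daily on days 3–5; controls get vehicle. Cure is scored by culture of vaginal swabs taken on days 10 and 15.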

[14] = test system: Mus sp.; assay: In vivo evaluation of % survival rate after peroral administration on 3rd day at dose 1 mg/kg; type: functional; settings: for Survival: route oral, 1 mg/kg
[15] = test system: Mus sp.; assay: In vivo evaluation of % survival rate after peroral administration on 9th day at dose 1 mg/kg; type: functional; settings: route oral, 1 mg/kg
[16] = test system: Trichophyton benhamiae; assay: In vitro evaluation of minimum inhibitory concentration against Trichophyton mentagrophytes 23; type: functional, Arthroderma benhamiae; procedure, shortened: as §1
[17] = test system: Aspergillus flavus; assay: In vitro evaluation of minimum inhibitory concentration against Aspergillus flavus 19; type: functional; settings: Aspergillus flavus; read-out: MIC; procedure, shortened: as §1
[18] = test system: Mus sp.; assay: In vivo evaluation of % survival rate after peroral administration on 9th day at dose 0.5 mg/kg; type: functional; settings: route oral, 0.5 mg/kg
[19] = test system: Rattus norvegicus; assay: In vivo evaluation of antifungal activity against vaginal candidosis in rat at dose 0.1 mg/kg on 10th day; type: functional; procedure, shortened: as §3
[20] = test system: Candida parapsilosis; assay: In vitro evaluation of minimum inhibitory concentration against Candida parapsilosis 61; type: functional; procedure, shortened: as §1
[21] = test system: Microsporum canis; assay: In vitro evaluation of minimum inhibitory concentration against Microsporum canis 47; type: functional; procedure, shortened: as §1
[22] = test system: Mus musculus; assay: In vivo evaluation of % survival rate after peroral administration on 7th day at dose 0.5 mg/kg; type: functional; settings: route oral, 0.5 mg/kg
[23] = test system: Kluyveromyces marxianus; assay: In vivo Evaluation of minimum inhibitory concentration against Candida pseudotropicalis 13; type: functional; procedure, shortened: as §1
[24] = test system: Aspergillus fumigatus; assay: In vitro evaluation of minimum inhibitory concentration against Aspergillus fumigatus 33; type: functional; procedure, shortened: as §1
[25] = test system: Mus sp.; assay: In vivo evaluation of % survival rate after peroral administration on 5th day at dose 1 mg/kg; type: functional; settings: route oral, 1 mg/kg
[26] = test system: Kluyveromyces marxianus; assay: In vitro evaluation of minimum inhibitory concentration against Candida pseudotropicalis 13; type: functional; procedure, shortened: as §1
[27] = test system: Meyerozyma guilliermondii; assay: In vitro evaluation of minimum inhibitory concentration against Candida guilliermondii 26; type: functional; procedure, shortened: as §1
[28] = test system: Candida albicans; assay: In vivo evaluation of minimum inhibitory concentration against Candida albicans 406; type: functional
Procedure, shortened: (§4)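 Broth macrodilution MIC following NCCLS M27-P, in RPMI-1640 buffered with 0.165 M MOPS. Fluconazole was dissolved in water and other drugs in DMSO. C. parapsilosis ATCC 22019 served as the reference strain in every run. MIC was the lowest concentration giving turbidity at or below the 80% inhibition standard.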

[29] = test system: Nakaseomyces glabratus; assay: In vivo Evaluation of minimum inhibitory concentration against Torulopsis glabrata 78; type: functional; settings: in the assay text read “In vitro” for “In vivo”; procedure, shortened: as §1
[30] = test system: Candida albicans; assay: In vitro evaluation of minimum inhibitory concentration against Candida albicans 76; type: functional; procedure, shortened: as §1
[31] = test system: Candida albicans; assay: In vivo evaluation of minimum inhibitory concentration against Candida albicans 60; type: functional; procedure, shortened: as §4
[32] = test system: Mus musculus; assay: In vivo evaluation of % survival rate after peroral administration on 7th day at dose 5 mg/kg; type: functional; settings: route oral
[33] = test system: Mus musculus; assay: In vivo evaluation of % survival rate after peroral administration on 3rd day at dose 5 mg/kg; type: functional; settings: route oral
[34] = test system: Mus musculus; assay: In vivo evaluation of % survival rate after peroral administration on 5th day at dose 5 mg/kg; type: functional; settings: route oral
[35] = test system: Mus musculus; assay: In vivo evaluation of % survival rate after peroral administration on 9th day at dose 5 mg/kg; type: functional; settings: route oral
[36] = test system: Rattus norvegicus; assay: In vivo evaluation of antifungal activity against vaginal candidosis in rat at dose 0.5 mg/kg on 10th day; type: functional
Procedure, shortened: (§5)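 Female Wistar rats, 10 per group, received estradiol 25 mg/kg sc on day -5. On day 0 they were infected intravaginally with C. albicans by sterile swab. Infection was confirmed on day 3 by culturing the swab in TSB and then on Sabouraud agar. Oral dosing was once daily on days 3, 4 and 5; controls got vehicle only. Vaginal swabs taken on days 10 and 15 were cultured and read the next day.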

[37] = test system: Rattus norvegicus; assay: In vivo evaluation of antifungal activity against vaginal candidosis in rat at dose 0.5 mg/kg on 15th day; type: functional; procedure, shortened: as §5
[38] = test system: Rattus norvegicus; assay: In vivo evaluation of antifungal activity against vaginal candidosis in rat at dose 0.25 mg/kg on 10th day; type: functional; procedure, shortened: as §2
[39] = test system: Rattus norvegicus; assay: In vivo evaluation of antifungal activity against vaginal candidosis in rat at dose 0.25 mg/kg on 15th day; type: functional; procedure, shortened: as §2
[40] = Candida tropicalis, read-out: MIC

C[C@H]1N(C(=O)c2ccc(C(F)(F)F)cc2)CCO[C@@]1(Cn1cncn1)c1ccc(F)cc1F (stereo in doubt)
survival at 0.5 mg/kg [1]: 100% | MIC [2]: 80 µg/mL (≈ 172 µM) | MIC [3]: 40 µg/mL (≈ 85.8 µM) | MIC [4, 40]: > 80 µg/mL | MIC [5]: >80 µg/mL | Cure rate [6]: 60% | Survival [7]: 100% | MIC [8]: 40 µg/mL (≈ 85.8 µM) | Cure rate [9]: 40% | MIC [10]: 20 µg/mL (≈ 42.9 µM) | MIC [11]: 10 µg/mL (≈ 21.4 µM) | survival at 0.5 mg/kg [12]: 100% | Cure rate [13]: 20% | survival at 1 mg/kg ([14]; Mus sp., po): 100% | Survival [15]: 100% | MIC [16]: 10 µg/mL (≈ 21.4 µM) | MIC [17]: > 80 µg/mL | Survival [18]: 100% | Cure rate [19]: 10% | MIC [20]: 2.5 µg/mL (≈ 5.36 µM) | MIC [21]: 10 µg/mL (≈ 21.4 µM) | Survival [22]: 100% | MIC [23]: 40 µg/mL (≈ 85.8 µM) | MIC [24]: 10 µg/mL (≈ 21.4 µM) | Survival [25]: 100%

C[C@H]1N(C(=O)c2ccc(C(F)(F)F)cc2)CC(=O)O[C@@]1(Cn1cncn1)c1ccc(Cl)cc1Cl (stereo in doubt; (+)-32a)
MIC [26]: >80 µg/mL | MIC [4]: >80 µg/mL | Survival [7]: 0% | Survival [14]: 0% | Survival [15]: 0% | MIC [27]: >80 µg/mL | MIC [20]: >80 µg/mL | MIC [28]: >80 µg/mL | MIC [29]: > 80 µg/mL | MIC [30]: >80 µg/mL | MIC [31]: >80 µg/mL | Survival [25]: 0%

C[C@H]1N(C(=O)c2ccc(C(F)(F)F)cc2)C[C@H](O)O[C@@]1(Cn1cncn1)c1ccc(F)cc1F (stereo in doubt; (+)-39a)
MIC [26]: >80 µg/mL | survival at 5 mg/kg [32]: 0% | survival at 5 mg/kg [33]: 40% | MIC [20]: >80 µg/mL | MIC [28]: >80 µg/mL | survival at 5 mg/kg [34]: 0% | survival at 5 mg/kg [35]: 0% | MIC [31]: >80 µg/mL

C[C@H]1N(C(=O)c2ccc(C(F)(F)F)cc2)CC(=O)O[C@@]1(Cn1cncn1)c1ccc(Cl)cc1Cl (stereo in doubt; (-)-32a)
MIC [26]: 10 µg/mL (≈ 19.5 µM) | MIC [2]: > 80 µg/mL | MIC ([3]; Nakaseomyces glabratus, read-out: MIC): > 80 µg/mL | MIC [4, 40]: 40 µg/mL (≈ 77.9 µM) | MIC ([5]; Rhodotorula mucilaginosa, read-out: MIC): > 80 µg/mL | Survival [7]: 70% | Cure rate [36]: 80% | MIC [8]: > 80 µg/mL | MIC ([10]; Nannizzia gypsea, read-out: MIC): > 80 µg/mL | MIC ([11]; Trichophyton rubrum, read-out: MIC): > 80 µg/mL | Survival [14]: 100% | Survival [15]: 10% | Cure rate [37]: 100% | MIC ([16]; Trichophyton benhamiae, read-out: MIC): > 80 µg/mL | MIC [17]: > 80 µg/mL | MIC ([27]; Meyerozyma guilliermondii, read-out: MIC): 80 µg/mL (≈ 156 µM) | Cure rate [38]: 70% | MIC ([20]; Lodderomyces parapsilosis, read-out: MIC): 40 µg/mL (≈ 77.9 µM) | Cure rate [39]: 70% | MIC ([21]; Microsporum canis, read-out: MIC): > 80 µg/mL | MIC [28]: 5 µg/mL (≈ 9.74 µM) | MIC ([24]; Aspergillus fumigatus, read-out: MIC): > 80 µg/mL | MIC [30]: 20 µg/mL (≈ 39 µM) | MIC [31]: 10 µg/mL (≈ 19.5 µM) | Survival [25]: 100%
